{
  "source": "ChEMBL document CHEMBL3259777",
  "about": "“The cannabinoid acids, analogs and endogenous counterparts” (Bioorg Med Chem, 2014)",
  "key": {"[1]": {"experiment": "Antiinflammatory activity in LPS-induced mouse […] cells assessed as PGJ2 synthesis at 10 uM relative to control", "assay_type": "functional, RAW264.7"}, "Mus musculus [2]": {"species_on_record": "Mus musculus", "experiment": "Stimulation of phospholipase A2 in mouse brain synaptosomes using [1-14C]phosphotidylcholine as substrate assessed as arachidonic acid release relative to control", "assay_type": "subcellular"}, "RAW [3]": {"system": "RAW", "experiment": "Antiinflammatory activity in mouse RAW cells assessed as arachidonic acid release at 3 uM after 1 hr by liquid scintillation counting analysis in presence of [14C]-arachidonic acid relative to control", "assay_type": "functional", "procedure,_shortened": "(§1)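 RAW cells labelled 2 hr with 14C-arachidonic acid, then medium changed to RPMI + 0.1% BSA. Cells treated 1 hr with non-radioactive test agent added in 10 µl DMSO; DMSO alone as control. Release counted by LSC on a 0.1 ml medium aliquot, expressed as treated/control, means ± SD.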"}, "RAW [4]": {"system": "RAW", "experiment": "Antiinflammatory activity in mouse RAW cells assessed as arachidonic acid release at 6 uM after 1 hr by liquid scintillation counting analysis in presence of [14C]-arachidonic acid relative to control", "assay_type": "functional", "procedure,_shortened": "as §1"}, "Mus musculus [5]": {"system": "Mus musculus", "experiment": "Antiinflammatory activity in mouse peritonitis model assessed as reduction of pro-inflammatory cell migration into peritoneal cavity at 0.3 mg/kg, po", "assay_type": "functional", "parameters": "scale not given: the % may be the effect or the level left", "procedure,_shortened": "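Mouse peritonitis induced by thioglycollate challenge. Compound given orally, and migration of pro-inflammatory cells into the peritoneal cavity quantified.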"}, "RAW [6]": {"system": "RAW", "experiment": "Antiinflammatory activity in mouse RAW cells assessed as arachidonic acid release at 12 uM after 1 hr by liquid scintillation counting analysis in presence of [14C]-arachidonic acid relative to control", "assay_type": "functional", "procedure,_shortened": "as §1"}, "[7]": {"experiment": "Antiinflammatory activity in LPS-induced mouse […] cells assessed as PGJ2 synthesis at 3 uM relative to control", "assay_type": "functional, RAW264.7"}, "RAW [8]": {"system": "RAW", "experiment": "Antiinflammatory activity in mouse RAW cells assessed as arachidonic acid release at 24 uM after 1 hr by liquid scintillation counting analysis in presence of [14C]-arachidonic acid relative to control", "assay_type": "functional", "procedure,_shortened": "as §1"}, "RAW [9]": {"system": "RAW", "experiment": "Antiinflammatory activity in mouse RAW cells assessed as arachidonic acid release at 1.5 uM after 1 hr by liquid scintillation counting analysis in presence of [14C]-arachidonic acid relative to control", "assay_type": "functional", "procedure,_shortened": "as §1"}, "[10]": {"experiment": "Antiinflammatory activity in LPS-induced mouse […] cells assessed as PGJ2 synthesis at 3 uM in presence of polyclonal antiGPR18 relative to control", "assay_type": "functional, RAW264.7"}, "Blood [11]": {"system": "Blood", "experiment": "Induction of LXA4 production in human blood at 25 uM after 1 hr in presence of 12/15 LOX inhibitor baicalein relative to control", "assay_type": "functional"}, "Rattus norvegicus [12]": {"system": "Rattus norvegicus", "experiment": "Analgesic activity in rat assessed as reversal of mechanical hyperalgesia at 0.1 to 1 mg/kg, po", "assay_type": "functional", "conditions": "dose mg/kg 0.1-1"}, "Blood [13]": {"system": "Blood", "experiment": "Induction of LXA4 production in human blood at 1 to 30 uM incubated for 5 hrs by ELISA", "assay_type": "functional"}, "[14]": {"experiment": "Induction of LXA4 production in HFLS cells at 1 to 30 uM incubated for 1 hr followed by TNF-alpha challenge for 18 hrs by ELISA relative to control", "assay_type": "functional, Homo sapiens"}, "Rattus norvegicus [15]": {"system": "Rattus norvegicus", "experiment": "Reversal of PAF-induced allodynia in ip dosed rat after 40 to 60 mins by paw withdrawal test", "assay_type": "functional", "procedure,_shortened": "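Rat tonic inflammatory pain model with platelet-activating factor injected into the hind paw. Doses of 3, 4.5, 6.8, 10.1 and 15.2 mg/kg given i.p. Paw withdrawal threshold to mechanical pressure read 40-60 min post-drug. Approximate ED-50 estimated from the dose-response curve for reversal of PAF-induced allodynia.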"}, "Mus musculus [16]": {"system": "Mus musculus", "experiment": "Reduction of cell invasion to peritoneum in zymosan-A-induced FVB mouse peritonitis model at 1.5 mg/kg, iv by mass spectrometry", "assay_type": "functional", "parameters": "scale not given: the % may be the effect or the level left"}, "Mus musculus [17]": {"system": "Mus musculus", "experiment": "Induction of LXA4 production in zymosan-A-induced FVB mouse peritonitis model at 1.5 mg/kg, iv by mass spectrometry relative to control", "assay_type": "functional"}, "[18]": {"experiment": "Drug metabolism in human hepatocytes assessed as parent compound remaining after 2 hrs", "assay_type": "ADME, cell-based, Hepatocyte", "conditions": "read-out: Stability"}, "[19]": {"experiment": "Drug metabolism in dog hepatocytes assessed as parent compound remaining after 2 hrs", "assay_type": "ADME, cell-based, Canis lupus familiaris, Hepatocyte", "conditions": "read-out: Stability"}, "Cannabinoid receptor 1": {"biological_target": "Cannabinoid receptor 1 (Homo sapiens, UniProt P21554)", "sequence (P21554 whole entry)": "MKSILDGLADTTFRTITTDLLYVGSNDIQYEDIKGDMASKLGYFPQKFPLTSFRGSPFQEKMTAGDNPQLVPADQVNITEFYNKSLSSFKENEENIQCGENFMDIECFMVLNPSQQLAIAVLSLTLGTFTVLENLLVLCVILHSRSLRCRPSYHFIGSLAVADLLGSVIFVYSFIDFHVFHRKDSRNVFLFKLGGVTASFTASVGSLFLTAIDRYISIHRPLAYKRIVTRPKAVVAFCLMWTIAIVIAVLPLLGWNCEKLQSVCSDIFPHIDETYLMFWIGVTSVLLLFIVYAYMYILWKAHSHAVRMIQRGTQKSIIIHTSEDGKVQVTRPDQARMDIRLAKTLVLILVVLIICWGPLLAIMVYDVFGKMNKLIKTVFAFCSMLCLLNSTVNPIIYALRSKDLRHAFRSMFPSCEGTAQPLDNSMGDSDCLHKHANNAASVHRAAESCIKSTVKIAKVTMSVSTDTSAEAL", "experiment": "Binding affinity to CB1 receptor (unknown origin)"}, "[20]": {"experiment": "Drug metabolism in rat hepatocytes assessed as parent compound remaining after 2 hrs", "assay_type": "ADME, cell-based, Hepatocyte", "conditions": "read-out: Stability"}, "Mus musculus [21]": {"system": "Mus musculus", "experiment": "Antiinflammatory activity in mouse assessed as adhering leukocytes at 1 mg/kg, po after 6 hrs relative to vehicle-treated control", "assay_type": "functional", "procedure,_shortened": "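Given orally in oil over 0.01 to 1.0 mg/kg. Peritoneal cells collected from mice 6 hours after dosing and cultured 18-20 hours before leukocyte adhesion was measured. Compared with vehicle-dosed mice.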"}, "Mus musculus [22]": {"system": "Mus musculus", "experiment": "Antiinflammatory activity in mouse assessed as reduction of IL-1beta/TNF-alpha-induced leukocyte count in air pouches at 0.1 mg/kg/day", "assay_type": "functional", "parameters": "scale not given: the % may be the effect or the level left", "procedure,_shortened": "(§2)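 Mouse acute inflammation: IL-1β and TNFα injected into air pouches formed on the back. Drug dosed daily, and leukocytes counted in pouch exudates.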"}, "[23]": {"experiment": "Drug metabolism in cynomolgus monkey hepatocytes assessed as parent compound remaining after 2 hrs", "assay_type": "ADME, cell-based, Hepatocyte", "conditions": "read-out: Stability"}, "[24]": {"experiment": "Plasma concentration in patient at 20 mg, po after 2 hrs", "assay_type": "ADME, organism-based", "conditions": "human", "procedure,_shortened": "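Single oral 20 mg dose in humans. Plasma sampled two hours post-dose, reported as mean ± R.S.D., n=9; glucuronide measured as well.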"}, "[25]": {"experiment": "Inhibition of MMP-3 release in TNF alpha-induced HFLS cells at 10 uM", "assay_type": "functional", "conditions": "Homo sapiens"}, "Mus musculus [26]": {"system": "Mus musculus", "experiment": "Antiinflammatory activity in mouse assessed as reduction of IL-1beta/TNF-alpha-induced leukocyte count in air pouches at 0.2 mg/kg/day", "assay_type": "functional", "parameters": "scale not given: the % may be the effect or the level left", "procedure,_shortened": "as §2"}},
  "data": [
    {"molecule": "CCCCC/C=C\\C/C=C\\C/C=C\\CCCCC(=O)NCC(=O)O", "values": [
      {"measurement": "Activity", "setting": "[1]", "result": 203, "unit": "%"}
    ]},
    {"molecule": "CCCCC/C=C\\C/C=C\\C/C=C\\C/C=C\\CCCC(=O)N[C@@H](C)C(=O)O", "values": [
      {"measurement": "Activity", "setting": "[1]", "result": 212, "unit": "%"}
    ]},
    {"molecule": "CCCCCCCC/C=C\\CCCCCCCC(=O)NC(C)(C)C(=O)O", "values": [
      {"measurement": "Activity", "setting": "[1]", "result": 118, "unit": "%"}
    ]},
    {"molecule": "CCCCC/C=C\\C/C=C\\C/C=C\\C/C=C\\CCCC(=O)NC(C)(C)C(=O)O", "values": [
      {"measurement": "Activity", "setting": "[1]", "result": 220, "unit": "%"}
    ]},
    {"molecule": "CCCCCc1cc(O)c2c(c1)OC(C)(C)[C@@H]1CCC(C(=O)O)=C[C@@H]21", "values": [
      {"measurement": "Activity", "setting": "Mus musculus [2]", "result": 20, "unit": "%"}
    ]},
    {"molecule": "CCCCC/C=C\\C/C=C\\C/C=C\\C/C=C\\CCCC(=O)NCC(=O)O", "note": "[ARACHIDONOYL GLYCINE]", "values": [
      {"measurement": "T/C", "setting": "RAW [3]", "result": 1.2},
      {"measurement": "T/C", "setting": "RAW [4]", "result": 1.4},
      {"measurement": "Activity", "setting": "Mus musculus [5]", "result": 60, "unit": "%"},
      {"measurement": "T/C", "setting": "RAW [6]", "result": 1.85},
      {"measurement": "Activity", "setting": "[7]", "result": 100, "unit": "%"},
      {"measurement": "T/C", "setting": "RAW [8]", "result": 2.95},
      {"measurement": "T/C", "setting": "RAW [9]", "result": 1},
      {"measurement": "Activity", "setting": "[10]", "result": 50, "unit": "%"},
      {"measurement": "Activity", "setting": "[1]", "result": 213, "unit": "%"}
    ]},
    {"molecule": "CCCCCCC(C)(C)c1cc(O)c2c(c1)OC(C)(C)[C@@H]1CC=C(C(=O)O)C[C@@H]21", "note": "[LENABASUM]", "values": [
      {"measurement": "Activity", "setting": "Blood [11]", "result": ">90", "unit": "%"},
      {"measurement": "Activity", "setting": "Rattus norvegicus [12]", "result": "<=60%"},
      {"measurement": "Ratio", "setting": "Blood [13]", "result": 2},
      {"measurement": "Ratio", "setting": "[14]", "result": 2},
      {"measurement": "ED50", "setting": "Rattus norvegicus [15]", "result": 4.2, "unit": "mg/kg"},
      {"measurement": "Activity", "setting": "Mus musculus [16]", "result": 75, "unit": "%"},
      {"measurement": "Ratio", "setting": "Mus musculus [17]", "result": 7},
      {"measurement": "remaining at 2 h", "setting": "[18]", "result": 83, "unit": "%"},
      {"measurement": "remaining at 2 h", "setting": "[19]", "result": 90, "unit": "%"},
      {"measurement": "Ki", "setting": "Cannabinoid receptor 1", "result": 5.7, "unit": "nM"},
      {"measurement": "remaining at 2 h", "setting": "[20]", "result": 103, "unit": "%"},
      {"measurement": "Activity", "setting": "Mus musculus [21]", "result": 24, "unit": "%"},
      {"measurement": "Activity", "setting": "Mus musculus [22]", "result": 42.3, "unit": "%"},
      {"measurement": "remaining at 2 h", "setting": "[23]", "result": 86, "unit": "%"},
      {"measurement": "concentration at 2 h", "setting": "[24]", "result": 599, "unit": "ng/mL"},
      {"measurement": "inhibition at 10 µM", "setting": "[25]", "result": 88, "unit": "%"},
      {"measurement": "Activity", "setting": "Mus musculus [26]", "result": 65.5, "unit": "%"}
    ]},
    {"molecule": "CCCCCCCCCCCCCCCC(=O)NCC(=O)O", "note": "[PALMITOYL GLYCINE]", "values": [
      {"measurement": "Activity", "setting": "[1]", "result": 100, "unit": "%"}
    ]}
  ]
}
